From ChEMBL document CHEMBL4043131, “New prodrugs of two pyrimidine acyclic nucleoside phosphonates: Synthesis and antiviral activity” (Bioorg Med Chem, 2017)
Activity calls are given as the source filed them. The calls are words filed in the database; no cut-off is given here.

How the values were obtained:
[1] = tested on: Coxsackievirus B4; test: Antiviral activity against Coxsackie virus B4 infected in human HeLA cells assessed as inhibition of virus-induced cytopathic effect; assay type: functional, cell-based
Method in brief: (§1)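 Confluent cell monolayers were infected with 100 CCID50 of virus (1 CCID50 = dose infecting 50% of cultures) and incubated with varying compound concentrations. Cytopathicity was scored once complete in untreated infected controls.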

[2] = tested on: Influenza A virus H3N2; test: Antiviral activity against Influenza A virus H3N2 infected in HEL cells assessed as inhibition of virus-induced cytopathic effect; assay type: functional, cell-based
[3] = tested on: Human alphaherpesvirus 2; test: Antiviral activity against Herpes simplex virus 2 G infected in HEL cells assessed as inhibition of virus-induced cytopathic effect; assay type: functional, cell-based; details: Human alphaherpesvirus 2, strain G; method in brief: as §1
[4] = tested on: Sindbis virus; test: Antiviral activity against Sindbis virus infected in African green monkey Vero cells assessed as inhibition of virus-induced cytopathic effect; assay type: functional; method in brief: as §1
[5] = tested on: Human betaherpesvirus 5; test: Antiviral activity against Human cytomegalovirus AD169 infected in HEL cells assessed as inhibition of virus-induced cytopathic effect; assay type: functional, cell-based; details: Human betaherpesvirus 5, AD169, HEL; method in brief: as §1
[6] = tested on: Influenza B virus; test: Antiviral activity against influenza B virus infected in HEL cells assessed as inhibition of virus-induced cytopathic effect; assay type: functional, cell-based
[7] = tested on: Human betaherpesvirus 5; test: Antiviral activity against Human cytomegalovirus Davis infected in HEL cells assessed as inhibition of virus-induced cytopathic effect; assay type: functional, cell-based; details: Human betaherpesvirus 5, Davis; method in brief: as §1
[8] = tested on: Punta Toro virus; test: Antiviral activity against Punta Toro virus infected in African green monkey Vero cells assessed as inhibition of virus-induced cytopathic effect; assay type: functional; method in brief: as §1
[9] = tested on: Vaccinia virus; test: Antiviral activity against Vaccinia virus Lederle infected in HEL cells assessed as inhibition of virus-induced cytopathic effect; assay type: functional, cell-based; details: Orthopoxvirus vaccinia
[10] = tested on: Human alphaherpesvirus 3; test: Antiviral activity against wild type thymidine kinase-deficient Varicella-Zoster virus 07-1 infected in HEL cells assessed as inhibition of virus-induced plaque formation; assay type: functional, cell-based; details: Human alphaherpesvirus 3, 07-1, HEL
Method in brief: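 HEL fibroblast monolayers were infected with 20 PFU of VZV and kept with varying compound concentrations. Plaques were counted once formation was complete in untreated infected controls.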

[11] = tested on: Influenza A virus; test: Antiviral activity against Influenza A virus (H1N1) infected in HEL cells assessed as inhibition of virus-induced cytopathic effect; assay type: functional, cell-based
[12] = tested on: Human alphaherpesvirus 1; test: Antiviral activity against wild type Herpes simplex virus 1 KOS infected in HEL cells assessed as inhibition of virus-induced cytopathic effect; assay type: functional, cell-based; details: Human alphaherpesvirus 1, KOS
[13] = tested on: Mammalian orthoreovirus 1; test: Antiviral activity against Reovirus-1 infected in African green monkey Vero cells assessed as inhibition of virus-induced cytopathic effect; assay type: functional; method in brief: as §1
[14] = tested on: Human alphaherpesvirus 1; test: Antiviral activity against thymidine kinase-deficient ACV-resistant Herpes simplex virus 1 KOS infected in HEL cells assessed as inhibition of virus-induced cytopathic effect; assay type: functional, cell-based; details: Human alphaherpesvirus 1, KOS
[15] = Antiviral activity against Respiratory syncytial virus A strain long infected in human HeLA cells assessed as inhibition of virus-induced cytopathic effect; assay type: functional, cell-based; method in brief: as §1
[16] = tested on: Vesicular stomatitis virus; test: Antiviral activity against Vesicular stomatitis virus infected in HEL cells assessed as inhibition of virus-induced cytopathic effect; assay type: functional, cell-based
[17] = tested on: Feline coronavirus; test: Antiviral activity against Feline coronavirus infected in CRFK cells assessed as inhibition of virus-induced cytopathic effect; assay type: functional, cell-based
[18] = tested on: Human alphaherpesvirus 3; test: Antiviral activity against wild type thymidine kinase expressing Varicella-Zoster virus Oka infected in HEL cells assessed as inhibition of virus-induced plaque formation; assay type: functional, cell-based; details: Human alphaherpesvirus 3, Oka
Method in brief: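 Confluent HEL cultures were inoculated with 20 PFU of VZV and incubated with varying compound concentrations. Plaques were counted once formation was complete in untreated infected controls.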

[19] = tested on: Human respirovirus 3; test: Antiviral activity against Parainfluenza virus 3 infected in African green monkey Vero cells assessed as inhibition of virus-induced cytopathic effect; assay type: functional; method in brief: as §1
[20] = tested on: HEL; test: Cytotoxicity against HEL cells assessed as reduction in cell growth after 3 days by coulter counter method; assay type: cell-based; details: human, hel, 72 h
Method in brief: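 HEL cells were seeded at 5 × 10³ cells/well and grown for 24 h, then given medium containing graded compound concentrations. After 3 days at 37 °C, cells were counted by Coulter counter.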

Compound	Activity [1]	Activity [2]	EC50 [3] [µM]	Activity [4]	EC50 [5] [µM]	Activity [6]	EC50 [7] [µM]	Activity [8]	EC50 [9] [µM]	EC50 [10] [µM]	Activity [11]	EC50 [12] [µM]	Activity [13]	EC50 [14] [µM]	Activity [15]	Activity [16]	Activity [17]	EC50 [18] [µM]	Activity [19]	CC50 [20] [µM]
CCCCCCCCCCCCCCCCCCOCCOP(=O)(COCCn1cnc(N)nc1=O)OCCOCCCCCCCCCCCCCCCCCC	inactive	inactive	> 100	inactive	> 20	inactive	> 20	inactive	> 100	> 0.8	inactive	> 100	inactive	> 100	inactive	inactive	inactive	> 4	inactive	
CC(C)(C)C(=O)OCOP(=O)(O)COCCn1cnc(N)nc1=O	inactive	inactive	142	inactive	123	inactive	116	inactive	> 275	128	inactive	142	inactive	131	inactive	inactive	inactive	40.7	inactive	> 275
Nc1ccn(C[C@@H](CO)OCP(=O)(O)O)c(=O)n1 [CIDOFOVIR]			1.39		0.87		0.76		22.2			2.93		2.66						216
CC(C)OC(=O)OCOP(=O)(O)COCCn1cnc(N)nc1=O	inactive	inactive	> 100	inactive	> 100	inactive	> 100	inactive	> 100	48.9	inactive	> 100	inactive	> 100	inactive	inactive	inactive	48.9	inactive	
COP(=O)(O)COCCn1cnc(N)nc1=O	inactive	inactive	> 100	inactive	> 100	inactive	> 100	inactive	> 100	> 100	inactive	> 100	inactive	> 100	inactive	inactive	inactive	> 100	inactive	> 100
CCOC(=O)[C@H](Cc1ccccc1)NP(=O)(O)COCCn1cnc(N)nc1=O	inactive	inactive	> 100	inactive	> 100	inactive	> 100	inactive	> 100	> 100	inactive	> 100	inactive	> 100	inactive	inactive	inactive	> 100	inactive	> 100
CC(C)OC(=O)OCOP(=O)(COCCn1cnc(N)nc1=O)OCOC(=O)OC(C)C	inactive	inactive	22	inactive	26.2	inactive	20	inactive	> 100	23.2	inactive	22	inactive	22	inactive	inactive	inactive	15.3	inactive	
CC(C)(C)C(=O)OCOP(=O)(COCCOc1cc(N)nc(N)n1)OCOC(=O)C(C)(C)C	inactive	inactive	9.5	inactive	47.4	inactive	36.5	inactive		1.26	inactive	10	inactive	14.5	inactive	inactive	inactive	0.67	inactive	16.6
Nc1nc2c(ncn2COCCO)c(=O)[nH]1 [ACYCLOVIR]			0.18						> 250											> 440
CCCCCCCCCCCCCCCCCCOCCNc1ncn(CCOCP(=O)(OCCOCCCCCCCCCCCCCCCCCC)OCCOCCCCCCCCCCCCCCCCCC)c(=O)n1	inactive	inactive	> 100	inactive	> 100	inactive	> 100	inactive	> 100	100	inactive	> 100	inactive	> 100	inactive	inactive	inactive	44.7	inactive	
Nc1nc(O)c2ncn(COC(CO)CO)c2n1 [GANCICLOVIR]									> 100											≥ 308
O=c1[nH]c(=O)n([C@H]2C[C@H](O)[C@@H](CO)O2)cc1/C=C/Br [BRIVUDINE]			141						19.1	58.8								0.024		242
